Reference: ChEMBL document CHEMBL3588831, “Synthesis and in Vivo Evaluation of [123I]Melanin-Targeted Agents” (J Med Chem, 2015)

tested on: not listed separately; test: Retention time of the compound by HPLC method; format: physicochemical; conditions: not given; call rule not given here

Retention_time	Structure (SMILES)
16.7 min	O=C(CN1Cc2ccccc2C1=O)N1C[C@H]2CN(Cc3ccc([123I])cc3)C[C@H]2C1

tested on: not listed separately; test: Drug distribution in eyes of C57BL/6J mouse bearing mouse B16F0 cells at 18 to 20 MBq, iv measured over 72 hrs by SPECT imaging study; format: ADME, organism-based, Eye; conditions: in vivo
In short: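 Female C57BL/6J mice (5–6 weeks) were inoculated s.c. on the left flank with 3 × 10^5 B16F0 cells in PBS and used after 11 days, with tumors 2–12 mm. Each received 18–20 MBq in 100 μL by lateral tail vein (n = 3 per tracer). Planar SPECT was done under isoflurane at 10–60 min, 3, 6, 24, 48 and 72 h. ROI pixel values were decay-corrected.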

Drug uptake	Structure (SMILES)
Active	O=C(CN1Cc2ccccc2C1=O)N1C[C@H]2CN(Cc3ccc([123I])cc3)C[C@H]2C1

tested on: Mus musculus; test: Biodistribution in tumor of C57BL/6J mouse bearing mouse B16F0 cells at 0.37 to 1.85 MBq, iv after 24 hrs by gamma counting method; format: ADME, organism-based; conditions: in vivo
In short: (§1)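 Female C57BL/6J mice (5−6 weeks), s.c. inoculated on left flank with 3 × 10^5 B16F0 cells in Ca2+/Mg2+-free PBS, used 11 days later (tumors 2−12 mm). Radiotracer given via tail vein in 100 μL (~0.37 MBq for 1−24 h, 1.85 MBq for 48 h). Organs dissected, weighed, γ-counted, decay corrected. Expressed as % ID/g against injected-dose dilutions. Mean ± SEM, n = 5.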

Drug uptake	Structure (SMILES)
7.8 % ID/g	O=C(CN1Cc2ccccc2C1=O)N1C[C@H]2CN(Cc3ccc([123I])cc3)C[C@H]2C1

tested on: Mus musculus; test: Biodistribution in eyes of C57BL/6J mouse bearing mouse B16F0 cells at 0.37 to 1.85 MBq, iv after 3 hrs by gamma counting method; format: ADME, organism-based, Eye; conditions: in vivo; in short: as §1

Drug uptake	Structure (SMILES)
18.5 % ID/g	O=C(CN1Cc2ccccc2C1=O)N1C[C@H]2CN(Cc3ccc([123I])cc3)C[C@H]2C1

tested on: Mus musculus; test: Biodistribution in eyes of C57BL/6J mouse bearing mouse B16F0 cells at 0.37 to 1.85 MBq, iv after 6 hrs by gamma counting method; format: ADME, organism-based, Eye; conditions: in vivo; in short: as §1

Drug uptake	Structure (SMILES)
21.8 % ID/g	O=C(CN1Cc2ccccc2C1=O)N1C[C@H]2CN(Cc3ccc([123I])cc3)C[C@H]2C1

tested on: Mus musculus; test: Biodistribution in eyes of C57BL/6J mouse bearing mouse B16F0 cells at 0.37 to 1.85 MBq, iv after 48 hrs by gamma counting method; format: ADME, organism-based, Eye; conditions: in vivo; in short: as §1

Drug uptake	Structure (SMILES)
15.8 % ID/g	O=C(CN1Cc2ccccc2C1=O)N1C[C@H]2CN(Cc3ccc([123I])cc3)C[C@H]2C1

tested on: Mus musculus; test: Biodistribution in large gastrointestinal tract of C57BL/6J mouse bearing mouse B16F0 cells at 0.37 to 1.85 MBq, iv after 24 hrs by gamma counting method; format: ADME, organism-based, Large intestine; conditions: in vivo; in short: as §1

Drug uptake	Structure (SMILES)
1 % ID/g	O=C(CN1Cc2ccccc2C1=O)N1C[C@H]2CN(Cc3ccc([123I])cc3)C[C@H]2C1

tested on: Mus musculus; test: Biodistribution in large gastrointestinal tract of C57BL/6J mouse bearing mouse B16F0 cells at 0.37 to 1.85 MBq, iv after 48 hrs by gamma counting method; format: ADME, organism-based; conditions: in vivo; in short: as §1

Drug uptake	Structure (SMILES)
0.1 % ID/g	O=C(CN1Cc2ccccc2C1=O)N1C[C@H]2CN(Cc3ccc([123I])cc3)C[C@H]2C1

tested on: Mus musculus; test: Biodistribution in small gastrointestinal tract of C57BL/6J mouse bearing mouse B16F0 cells at 0.37 to 1.85 MBq, iv after 6 hrs by gamma counting method; format: ADME, organism-based, Small intestine; conditions: in vivo; in short: as §1

Drug uptake	Structure (SMILES)
2.6 % ID/g	O=C(CN1Cc2ccccc2C1=O)N1C[C@H]2CN(Cc3ccc([123I])cc3)C[C@H]2C1

tested on: Mus musculus; test: Biodistribution in small gastrointestinal tract of C57BL/6J mouse bearing mouse B16F0 cells at 0.37 to 1.85 MBq, iv after 16 hrs by gamma counting method; format: ADME, organism-based, Small intestine; conditions: in vivo; in short: as §1

Drug uptake	Structure (SMILES)
0.5 % ID/g	O=C(CN1Cc2ccccc2C1=O)N1C[C@H]2CN(Cc3ccc([123I])cc3)C[C@H]2C1

tested on: Mus musculus; test: Biodistribution in small gastrointestinal tract of C57BL/6J mouse bearing mouse B16F0 cells at 0.37 to 1.85 MBq, iv after 24 hrs by gamma counting method; format: ADME, organism-based, Small intestine; conditions: in vivo; in short: as §1

Drug uptake	Structure (SMILES)
0.3 % ID/g	O=C(CN1Cc2ccccc2C1=O)N1C[C@H]2CN(Cc3ccc([123I])cc3)C[C@H]2C1

tested on: Mus musculus; test: Biodistribution in small gastrointestinal tract of C57BL/6J mouse bearing mouse B16F0 cells at 0.37 to 1.85 MBq, iv after 48 hrs by gamma counting method; format: ADME, organism-based; conditions: in vivo; in short: as §1

Drug uptake	Structure (SMILES)
0.1 % ID/g	O=C(CN1Cc2ccccc2C1=O)N1C[C@H]2CN(Cc3ccc([123I])cc3)C[C@H]2C1

tested on: Mus musculus; test: Biodistribution in thyroid gland of C57BL/6J mouse bearing mouse B16F0 cells at 0.37 to 1.85 MBq, iv after 3 hrs by gamma counting method; format: ADME, organism-based; conditions: in vivo; in short: as §1

Drug uptake	Structure (SMILES)
1.5 % ID/g	O=C(CN1Cc2ccccc2C1=O)N1C[C@H]2CN(Cc3ccc([123I])cc3)C[C@H]2C1

tested on: Mus musculus; test: Biodistribution in thyroid gland of C57BL/6J mouse bearing mouse B16F0 cells at 0.37 to 1.85 MBq, iv after 6 hrs by gamma counting method; format: ADME, organism-based; conditions: in vivo; in short: as §1

Drug uptake	Structure (SMILES)
2.8 % ID/g	O=C(CN1Cc2ccccc2C1=O)N1C[C@H]2CN(Cc3ccc([123I])cc3)C[C@H]2C1

tested on: Mus musculus; test: Biodistribution in thyroid gland of C57BL/6J mouse bearing mouse B16F0 cells at 0.37 to 1.85 MBq, iv after 16 hrs by gamma counting method; format: ADME, organism-based; conditions: in vivo; in short: as §1

Drug uptake	Structure (SMILES)
1 % ID/g	O=C(CN1Cc2ccccc2C1=O)N1C[C@H]2CN(Cc3ccc([123I])cc3)C[C@H]2C1

tested on: Spleen; test: Biodistribution in spleen of C57BL/6J mouse bearing mouse B16F0 cells at 0.37 to 1.85 MBq, iv after 1 hr by gamma counting method; format: ADME, organism-based; conditions: in vivo; in short: as §1

Drug uptake	Structure (SMILES)
0.2 % ID/g	O=C(CN1Cc2ccccc2C1=O)N1C[C@H]2CN(Cc3ccc([123I])cc3)C[C@H]2C1

tested on: Liver; test: Biodistribution in liver of C57BL/6J mouse bearing mouse B16F0 cells at 0.37 to 1.85 MBq, iv after 16 hrs by gamma counting method; format: ADME, organism-based; conditions: in vivo; in short: as §1

Drug uptake	Structure (SMILES)
0.7 % ID/g	O=C(CN1Cc2ccccc2C1=O)N1C[C@H]2CN(Cc3ccc([123I])cc3)C[C@H]2C1

tested on: Kidney; test: Biodistribution in kidney of C57BL/6J mouse bearing mouse B16F0 cells at 0.37 to 1.85 MBq, iv after 1 hr by gamma counting method; format: ADME, organism-based; conditions: in vivo; in short: as §1

Drug uptake	Structure (SMILES)
15.8 % ID/g	O=C(CN1Cc2ccccc2C1=O)N1C[C@H]2CN(Cc3ccc([123I])cc3)C[C@H]2C1

tested on: Kidney; test: Biodistribution in kidney of C57BL/6J mouse bearing mouse B16F0 cells at 0.37 to 1.85 MBq, iv after 3 hrs by gamma counting method; format: ADME, organism-based; conditions: in vivo; in short: as §1

Drug uptake	Structure (SMILES)
8.4 % ID/g	O=C(CN1Cc2ccccc2C1=O)N1C[C@H]2CN(Cc3ccc([123I])cc3)C[C@H]2C1

tested on: Kidney; test: Biodistribution in kidney of C57BL/6J mouse bearing mouse B16F0 cells at 0.37 to 1.85 MBq, iv after 16 hrs by gamma counting method; format: ADME, organism-based; conditions: in vivo; in short: as §1

Drug uptake	Structure (SMILES)
1 % ID/g	O=C(CN1Cc2ccccc2C1=O)N1C[C@H]2CN(Cc3ccc([123I])cc3)C[C@H]2C1

tested on: Kidney; test: Biodistribution in kidney of C57BL/6J mouse bearing mouse B16F0 cells at 0.37 to 1.85 MBq, iv after 24 hrs by gamma counting method; format: ADME, organism-based; conditions: in vivo; in short: as §1

Drug uptake	Structure (SMILES)
0.5 % ID/g	O=C(CN1Cc2ccccc2C1=O)N1C[C@H]2CN(Cc3ccc([123I])cc3)C[C@H]2C1

tested on: Kidney; test: Biodistribution in kidney of C57BL/6J mouse bearing mouse B16F0 cells at 0.37 to 1.85 MBq, iv after 48 hrs by gamma counting method; format: ADME, organism-based; conditions: in vivo; in short: as §1

Drug uptake	Structure (SMILES)
0.2 % ID/g	O=C(CN1Cc2ccccc2C1=O)N1C[C@H]2CN(Cc3ccc([123I])cc3)C[C@H]2C1

tested on: not listed separately; test: Ratio of AUC in tumor to skin of C57BL/6J mouse bearing mouse B16F0 cells at 0.37 to 1.85 MBq, iv by gamma counting method; format: ADME, organism-based; conditions: in vivo
In short: (§2)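 Biodistribution in B16F0-bearing C57BL/6J mice given i.v. tail-vein tracer (~0.37 MBq for 1–24 h, 1.85 MBq for 48 h). Sacrifice at 1, 3, 6, 16, 24 and 48 h, then organs dissected, weighed and γ-counted as decay-corrected % ID/g. Tumor AUC divided by each organ AUC; mean of ratios ± SEM, n = 5.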

Ratio	Structure (SMILES)
23.1	O=C(CN1Cc2ccccc2C1=O)N1C[C@H]2CN(Cc3ccc([123I])cc3)C[C@H]2C1

tested on: not listed separately; test: Ratio of AUC in tumor to bone of C57BL/6J mouse bearing mouse B16F0 cells at 0.37 to 1.85 MBq, iv by gamma counting method; format: ADME, organism-based; conditions: in vivo; in short: as §2

Ratio	Structure (SMILES)
25	O=C(CN1Cc2ccccc2C1=O)N1C[C@H]2CN(Cc3ccc([123I])cc3)C[C@H]2C1

tested on: not listed separately; test: Ratio of AUC in tumor to gastrointestinal tract of C57BL/6J mouse bearing mouse B16F0 cells at 0.37 to 1.85 MBq, iv by gamma counting method; format: ADME, organism-based; conditions: in vivo; in short: as §2

Ratio	Structure (SMILES)
2.9	O=C(CN1Cc2ccccc2C1=O)N1C[C@H]2CN(Cc3ccc([123I])cc3)C[C@H]2C1

tested on: not listed separately; test: Stability in eyes of C57BL/6J mouse bearing mouse B16F0 cells assessed as intact parent compound level at 0.37 to 1.85 MBq, iv after 3 hrs by radio-HPLC and radio-TLC method; format: ADME, organism-based, Eye; conditions: in the assay text read “20 MBq” for “0.37 to 1.85 MBq”, read-out: Stability
In short: (§3)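 Tumor-bearing C57BL/6J mice were sampled 3 and 24 h after i.v. tracer. Tissue was sonicated in CH3CN/water (3:2) with cold iodo standard and KI, then centrifuged. Urine was diluted and spiked; plasma was spiked, with CH3CN precipitation for TLC. Intact fraction came from silica radio-TLC (spot matching standard Rf) and radio-HPLC with precolumn/C18 column switching.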

remaining at 3 h	Structure (SMILES)
90%	O=C(CN1Cc2ccccc2C1=O)N1C[C@H]2CN(Cc3ccc([123I])cc3)C[C@H]2C1

tested on: not listed separately; test: Stability in eyes of C57BL/6J mouse bearing mouse B16F0 cells assessed as intact parent compound level at 0.37 to 1.85 MBq, iv after 24 hrs by radio-HPLC and radio-TLC method; format: ADME, organism-based, Eye; conditions: in the assay text read “20 MBq” for “0.37 to 1.85 MBq”, read-out: Stability; in short: as §3

remaining at 24 h	Structure (SMILES)
80%	O=C(CN1Cc2ccccc2C1=O)N1C[C@H]2CN(Cc3ccc([123I])cc3)C[C@H]2C1

tested on: Plasma; test: Stability in plasma of C57BL/6J mouse bearing mouse B16F0 cells assessed as drug degradation at 0.37 to 1.85 MBq, iv after 24 hrs by radio-HPLC and radio-TLC method; format: ADME, organism-based; conditions: in vivo, in the assay text read “20 MBq” for “0.37 to 1.85 MBq”; in short: as §3

Stability	Structure (SMILES)
Unstable	O=C(CN1Cc2ccccc2C1=O)N1C[C@H]2CN(Cc3ccc([123I])cc3)C[C@H]2C1
